Publication PMC10166615 (Bioorganic & Medicinal Chemistry, 2023)

Tests used:
[1] = Liver microsomes metabolic stability, mouse; assay type: in vitro ADME
Procedure, shortened: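 Mouse liver microsomes at 0.5 mg/mL final protein in K/Mg buffer. Test compound went from a 10 mM stock in ACN into a 1.5 µM spiking solution containing 0.75 mg/mL microsomes. After 5 min pre-incubation at 37 °C, reactions were started with 6 mM NADPH stock. They were quenched with ACN containing internal standard at 0, 5, 15, 30 and 45 min, then shaken and centrifuged.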

[2] = Pharmacokinetics after p.o. and i.v. administration; assay type: in vivo; details: mouse
SARS-CoV-2 = assay: Antiviral activity in Vero E6 cells; assay type: cell-based; details: for antiviral activity relative to nirmatrelvir: EC50 against SARS-CoV-2 compared with nirmatrelvir
[3] = Liver microsomes metabolic stability, human; assay type: in vitro ADME

CC(C)(C)[C@H](NC(=O)C(F)(F)F)C(=O)N1C[C@@H]2CCC[C@@H]2[C@H]1C(=O)N[C@H](C#N)C[C@@H]1CCNC1=O [1a, (1S,3aR,6aS)-N-((S)-1-cyano-2-((S)-2-oxopyrrolidin-3-yl)ethyl)-2-((S)-3,3-dimethyl-2-(2,2,2-trifluoroacetamido)butanoyl)octahydrocyclopenta[c]pyrrole-1-carboxamide]
CLint scaled at 1 µM [1]: 368 mL/min/kg | half-life at 1 µM [1]: 14.8 min | metabolic stability (in words) [1]: susceptible to metabolic effects | AUC(0-inf) ([2]; male, plasma, iv, 10 mg/kg): 2670 ng·h/mL | AUC(0-t) ([2]; male, plasma, iv, 10 mg/kg): 2670 ng·h/mL | MRT inf ([2]; male, plasma, iv, 10 mg/kg): 14.4 min | clearance ([2]; male, plasma, iv, 10 mg/kg): 69.3 mL/min/kg | half-life ([2]; male, plasma, iv, 10 mg/kg): 66 min | bioavailability ([2]; male, plasma, oral, 20 mg/kg): 22.8% | AUC(0-inf) ([2]; male, plasma, po, 20 mg/kg): 1220 ng·h/mL | AUC(0-t) ([2]; male, plasma, po, 20 mg/kg): 1220 ng·h/mL | Cmax ([2]; male, plasma, po, 20 mg/kg): 1310 ng/mL | MRT inf ([2]; male, plasma, po, 20 mg/kg): 52.8 min | Tmax ([2]; male, plasma, po, 20 mg/kg): 25.2 min | half-life ([2]; male, plasma, po, 20 mg/kg): 60 min | Vss_obs ([2]; i.v. (10 mg/kg)): 1011.00 mL/kg | RNA copy inhibition% (SARS-CoV-2; 1 μM compound, preliminary screening): 70% | antiviral activity relative to nirmatrelvir (SARS-CoV-2): 2 fold | CLint scaled at 1 µM [3]: 22 mL/min/kg | half-life at 1 µM [3]: 78.9 min | metabolic stability (in words) [3]: moderate metabolic stability

CC(C)(C)[C@H](NC(=O)C(F)(F)F)C(=O)N1C[C@H]2[C@@H]([C@H]1C(=O)N[C@H](C#N)C[C@@H]1CCNC1=O)C2(C)C [Nirmatrelvir, reference compound]
CLint scaled at 0.75 h, 1 µM [1]: 1180 mL/min/kg | clearance ([2]; male, plasma, iv, 10 mg/kg): 50.1 mL/min/kg

CC(C)(C)[C@H](NS(=O)(=O)C(F)(F)F)C(=O)N1C[C@H]2[C@@H]([C@H]1C(=O)N[C@H](C#N)C[C@@H]1CCNC1=O)C2(C)C [2b, (1R,2S,5S)-N-((S)-1-cyano-2-((S)-2-oxopyrrolidin-3-yl)ethyl)-3-((S)-3,3-dimethyl-2-((trifluoromethyl)sulfonamido)butanoyl)-6,6-dimethyl-3-azabicyclo[3.1.0]hexane-2-carboxamide]
CLint scaled at 0.75 h, 1 µM [1]: 55.8 mL/min/kg | metabolic stability (in words) [1]: moderate metabolic stability | clearance ([2]; male, plasma, iv, 10 mg/kg): 41 mL/min/kg | antiviral activity relative to nirmatrelvir (SARS-CoV-2): 4 fold | CLint scaled at 0.75 h, 1 µM [3]: 2.67 mL/min/kg | metabolic stability (in words) [3]: stable
